Data reported in ChEMBL document CHEMBL2169797, “Rediocide A, an Insecticide, induces G-protein-coupled receptor desensitization via activation of conventional protein kinase C” (J Nat Prod, 2012).
The source made the active and inactive calls. The rule behind the calls is not given here.

How the values were obtained:
[1] = (§1) Inhibition of Drosophila MthB expressed in HEK293 cells assessed as inhibition of SunA1-30-induced calcium influx incubated for 10 mins prior to SunA1-30 addition by Fluo-4-AM based fluorimetry; type: cell-based
How it was run: (§2)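 HEK293 cells stably co-expressing the receptor and Gα16, seeded 3 × 10^4/well overnight. Loaded with 2 μM Fluo-4 AM in HBSS (pH 7.4, 250 μM sulfinpyrazone) 45 min at 37 °C, then pretreated with compound. Receptor-specific agonist added (SunA1-30 for Mth-B). Calcium recorded at ex 485/em 525 nm. IC50 from nonlinear regression; mean ± SEM, n = 3.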

HEK293 = experiment: as §1; type: cell-based; how it was run: as §2
[2] = target: T1, Alpha-1A adrenergic receptor (Homo sapiens, UniProt P35348); experiment: Inhibition of adrenergic receptor 1a expressed in HEK293 cells assessed as inhibition of calcium influx after 10 mins by Fluo-4-AM based fluorimetry; type: functional, cell-based; how it was run: as §2
T1 sequence (P35348 whole entry): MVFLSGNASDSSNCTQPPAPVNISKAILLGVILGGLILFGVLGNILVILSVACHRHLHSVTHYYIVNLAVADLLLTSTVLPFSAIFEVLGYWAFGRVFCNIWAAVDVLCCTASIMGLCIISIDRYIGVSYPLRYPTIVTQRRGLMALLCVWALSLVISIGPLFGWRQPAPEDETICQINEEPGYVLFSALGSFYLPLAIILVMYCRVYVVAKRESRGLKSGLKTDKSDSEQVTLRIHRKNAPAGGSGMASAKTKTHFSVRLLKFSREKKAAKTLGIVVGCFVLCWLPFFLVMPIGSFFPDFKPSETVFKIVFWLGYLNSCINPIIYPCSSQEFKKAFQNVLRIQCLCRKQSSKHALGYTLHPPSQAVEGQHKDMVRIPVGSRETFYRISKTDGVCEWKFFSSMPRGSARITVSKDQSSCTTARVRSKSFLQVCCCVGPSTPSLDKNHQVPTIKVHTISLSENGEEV

[3] = target: T2, Alpha-1B adrenergic receptor (Homo sapiens, UniProt P35368); experiment: Inhibition of adrenergic receptor 1b receptor expressed in HEK293 cells assessed as inhibition of calcium influx after 10 mins by Fluo-4-AM based fluorimetry; type: functional, cell-based; how it was run: as §2
T2 sequence (P35368 whole entry): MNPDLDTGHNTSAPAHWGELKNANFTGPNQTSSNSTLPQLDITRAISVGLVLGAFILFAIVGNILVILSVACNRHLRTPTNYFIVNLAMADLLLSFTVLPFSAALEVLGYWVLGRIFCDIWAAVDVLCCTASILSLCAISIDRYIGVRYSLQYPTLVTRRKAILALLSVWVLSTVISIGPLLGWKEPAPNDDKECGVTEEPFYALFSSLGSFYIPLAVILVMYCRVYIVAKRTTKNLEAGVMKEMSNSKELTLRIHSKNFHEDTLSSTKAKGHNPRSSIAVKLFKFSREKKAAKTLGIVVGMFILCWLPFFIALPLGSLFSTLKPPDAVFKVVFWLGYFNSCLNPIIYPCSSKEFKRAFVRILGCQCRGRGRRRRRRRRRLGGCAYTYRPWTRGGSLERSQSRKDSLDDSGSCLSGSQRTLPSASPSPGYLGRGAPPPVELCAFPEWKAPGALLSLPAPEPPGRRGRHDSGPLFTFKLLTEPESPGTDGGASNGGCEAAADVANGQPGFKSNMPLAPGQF

[4] = target: T3, C-C chemokine receptor type 6 (Homo sapiens, UniProt P51684); experiment: Inhibition of CCR6 expressed in HEK293 cells assessed as inhibition of calcium influx after 10 mins by Fluo-4-AM based fluorimetry; type: functional, cell-based; how it was run: as §2
T3 sequence (P51684 whole entry): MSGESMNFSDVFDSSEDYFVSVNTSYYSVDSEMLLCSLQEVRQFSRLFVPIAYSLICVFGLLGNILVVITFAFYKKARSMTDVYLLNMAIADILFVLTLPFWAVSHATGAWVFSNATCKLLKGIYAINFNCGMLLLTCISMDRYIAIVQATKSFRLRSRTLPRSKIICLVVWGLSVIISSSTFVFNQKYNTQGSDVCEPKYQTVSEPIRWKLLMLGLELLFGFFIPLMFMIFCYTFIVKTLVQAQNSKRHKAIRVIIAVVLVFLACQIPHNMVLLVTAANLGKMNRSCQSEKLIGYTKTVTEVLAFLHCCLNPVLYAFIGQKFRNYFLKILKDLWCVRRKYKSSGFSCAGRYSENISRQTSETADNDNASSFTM

Glucagon receptor [5] = target: T4, Glucagon receptor (Homo sapiens, UniProt P47871); experiment: Inhibition of GCGR expressed in HEK293 cells assessed as inhibition of calcium influx after 10 mins by Fluo-4-AM based fluorimetry; type: functional, cell-based
How it was run: (§3)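 HEK293 cells stably co-expressing GCGR and Gα16 (G418/blasticidin selected) were seeded at 3 × 10^4 cells/well and cultured overnight. They were loaded with 2 μM Fluo-4 AM in HBSS (pH 7.4, 250 μM sulfinpyrazone) at 37 °C for 45 min, held 10 min at room temperature, then given agonist. Calcium was read at ex 485/em 525 nm. IC50 came from nonlinear regression, means ± SEM, n = 3.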

Glucagon receptor [6] = target: T4, Glucagon receptor; experiment: Agonist activity at GCGR expressed in HEK293 cells assessed as calcium influx at 1 uM by Fluor-4-AM based fluorimetry; type: functional, cell-based
How it was run: (§4)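 HEK293 cells stably co-expressing GCGR and Gα16, selected with G418/blasticidin, seeded 3 × 10^4/well overnight. Loaded with 2 μM Fluo-4 AM in HBSS with sulfinpyrazone, pH 7.4, 45 min at 37 °C. First stimulation with compound, 100 nM glucagon or 1% DMSO. After 30 min cells washed and restimulated with 100 nM glucagon. Calcium read at ex 485/em 525 nm. Three independent experiments, each in triplicate.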

Glucagon receptor [7] = target: T4, Glucagon receptor; experiment: Induction of GCGR desensitization expressed in HEK293 cells assessed as reduction in glucagon-induced calcium influx at 1 uM incubated for 30 mins prior to glucagon-induction by Fluo-4-AM based fluorimetry; type: functional, cell-based; how it was run: as §4
Glucagon receptor [8] = target: T4, Glucagon receptor; experiment: Activation of pDsRed-tagged GCGR expressed in HEK293 cells assessed as receptor internalization at 1 uM incubated after 30 mins by Hoechst staining-based fluorescence microscopy; type: cell-based
How it was run: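 HEK293 cells transfected with pDsRed-GCGR, grown overnight on coverslips. Stimulated 30 min at 37 °C, with 1% DMSO as negative control. Fixed in 4% formaldehyde/PBS, nuclei stained with Hoechst 33342. Surface versus internalized receptor scored by fluorescence microscopy.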

[9] = target: T5, Protein kinase C (PKC) (Homo sapiens) (UniProt O94806+P41743+P17252+P05129+Q05655+P05771+Q05513+Q02156+P24723+Q15139+Q04759); experiment: Induction of PKC phosphorylation in HEK293 cells at 1 uM by Western blot analysis; type: cell-based; conditions: TDE = time-dependent effect
How it was run: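 HEK293 cells serum-starved 4 h, then treated for various durations at 37 °C, with 100 nM TPA as reference. Lysates run on 10% SDS-PAGE and immunoblotted with an antibody detecting phosphorylated conventional and novel PKC isoforms (1:1000). Signal normalized to GAPDH, detected by ECL. Mean ± SEM, n = 3; two-tailed t test.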

[10] = target: T5, Protein kinase C (PKC) (Homo sapiens); experiment: Induction of PKC phosphorylation in HEK293 cells at 1 uM by Western blot analysis in presence of GF109203 X; type: cell-based
How it was run: (§5)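 Serum-starved (4 h) HEK293 cells. Phospho-PKC induced by compound (1 μM) or TPA (100 nM), each in the presence of GF109203 X (1 μM) or rottlerin (10 μM). Read by Western blot with phospho-PKC antibody, normalized to GAPDH. Mean ± SEM, n = 3; two-tailed t test.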

[11] = target: T5, Protein kinase C (PKC) (Homo sapiens); experiment: Induction of PKC phosphorylation in HEK293 cells at 1 uM by Western blot analysis in presence of rotterin; type: cell-based; how it was run: as §5
[12] = target: Protein kinase C alpha type (Homo sapiens) (UniProt P17252); experiment: Activation of human GFP-tagged PKCalpha expressed in HEK293 cells assessed as translocation from cytoplasm to membrane at 1 uM after 30 mins by Hoechst staining-based fluorescence microscopy; type: cell-based
How it was run: (§6)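 HEK293 cells transfected with pCR259hPKCα-GFP, grown overnight on coverslips. Pretreated 15 min at 37 °C with GF109203 X or vehicle, then stimulated 30 min. Fixed in 4% formaldehyde/PBS, nuclei stained with Hoechst 33342 10 min at room temperature. GFP-PKCα membrane translocation imaged by inverted fluorescence microscopy.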

[13] = target: Protein kinase C alpha type (Homo sapiens) (UniProt P17252); experiment: Activation of human GFP-tagged PKCalpha expressed in HEK293 cells assessed as translocation from cytoplasm to membrane at 1 uM after 30 mins by Hoechst staining-based fluorescence microscopy in presence of GF109203X; type: cell-based; how it was run: as §6
Glucagon receptor [14] = target: T4, Glucagon receptor; experiment: Agonist activity at GCGR expressed in HEK293 cells assessed as calcium influx at 1 uM by Fluor-4-AM based fluorimetry in presence of GF109203X; type: functional, cell-based
How it was run: (§7)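 Setup as for the GCGR calcium assay (stable GCGR/Gα16 HEK293, 2 μM Fluo-4 AM, HBSS pH 7.4). Cells preincubated 15 min with 10 μM GF109203X. Then first stimulation with compound, 100 nM glucagon or 1% DMSO. After 30 min cells washed, restimulated with 100 nM glucagon, calcium read at ex 485/em 525 nm. Three independent experiments in triplicate.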

Glucagon receptor [15] = target: T4, Glucagon receptor; experiment: Induction of GCGR desensitization expressed in HEK293 cells assessed as reduction in glucagon-induced calcium influx at 1 uM incubated for 30 mins prior to glucagon-induction by Fluo-4-AM based fluorimetry in presence of GF109203X; type: functional, cell-based; how it was run: as §7
Glucagon receptor [16] = target: T4, Glucagon receptor; experiment: Induction of GCGR desensitization expressed in HEK293 cells assessed as reduction in glucagon-induced calcium influx at 1 uM incubated for 30 mins prior to glucagon-induction by Fluo-4-AM based fluorimetry in presence of rottlerin; type: functional, cell-based
How it was run: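 Stable GCGR/Gα16 HEK293 cells loaded with 2 μM Fluo-4 AM, then preincubated 15 min with 10 μM rottlerin. First stimulation with compound, 100 nM glucagon or DMSO. After 30 min cells washed and restimulated with 100 nM glucagon. Intracellular calcium recorded at ex 485/em 525 nm. Three independent experiments in triplicate.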

Glucagon receptor [17] = target: T4, Glucagon receptor; experiment: Agonist activity at GCGR expressed in HEK293 cells assessed as calcium influx at 100 nM by Fluor-4-AM based fluorimetry; type: functional, cell-based; how it was run: as §3
Glucagon receptor [18] = target: T4, Glucagon receptor; experiment: Induction of GCGR desensitization expressed in HEK293 cells assessed as reduction in calcium influx at 100 nM incubated for 30 mins prior to second-induction by Fluo-4-AM based fluorimetry; type: functional, cell-based
How it was run: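 GCGR/Gα16 stable HEK293 cells were loaded with Fluo-4 AM and given a first stimulation (100 nM glucagon or test agent; 1% DMSO as the negative control). After a 30 min incubation, cells were washed and restimulated with 100 nM glucagon, and intracellular calcium was recorded at ex 485/em 525 nm. There were three independent experiments, each in triplicate.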

Glucagon receptor [19] = target: T4, Glucagon receptor; experiment: Activation of pDsRed-tagged GCGR expressed in HEK293 cells assessed as receptor internalization at 100 nM incubated after 30 mins by Hoechst staining-based fluorescence microscopy; type: cell-based
How it was run: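 HEK293 cells transfected with pDsRed-GCGR were seeded on coverslips, cultured overnight, then stimulated at 37 °C for 30 min, with 1% DMSO as the negative control. Cells were fixed in 4% formaldehyde in PBS and nuclei were stained with Hoechst 33342 for 10 min at room temperature. Receptor surface versus internalized location was judged by fluorescence microscopy.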

Glucagon receptor [20] = target: T4, Glucagon receptor; experiment: Agonist activity at GCGR expressed in HEK293 cells assessed as calcium influx at 100 nM by Fluor-4-AM based fluorimetry in presence of GF109203X; type: functional, cell-based
How it was run: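 Fluo-4 AM-loaded GCGR stable HEK293 cells were preincubated with 10 μM GF109203X for 15 min, then stimulated with 100 nM glucagon, test agent or 1% DMSO. After 30 min they were washed and restimulated with 100 nM glucagon, with calcium read fluorimetrically. There were three independent experiments, each in triplicate.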

T4 sequence (P47871 whole entry): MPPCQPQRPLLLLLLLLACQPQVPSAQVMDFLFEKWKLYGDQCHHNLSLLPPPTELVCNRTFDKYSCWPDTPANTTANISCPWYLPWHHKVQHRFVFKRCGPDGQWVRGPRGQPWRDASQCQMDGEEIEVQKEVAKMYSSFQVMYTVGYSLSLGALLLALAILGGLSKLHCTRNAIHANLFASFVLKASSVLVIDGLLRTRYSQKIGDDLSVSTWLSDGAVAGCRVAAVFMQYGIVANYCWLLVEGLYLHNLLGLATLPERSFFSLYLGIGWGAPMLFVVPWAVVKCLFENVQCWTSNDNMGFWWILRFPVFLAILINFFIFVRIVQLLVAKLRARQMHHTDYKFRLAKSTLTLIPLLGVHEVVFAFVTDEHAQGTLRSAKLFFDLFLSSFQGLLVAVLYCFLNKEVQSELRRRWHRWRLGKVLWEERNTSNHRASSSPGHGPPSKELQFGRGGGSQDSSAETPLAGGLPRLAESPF

## CC(C)CC(=O)O[C@H]1/C=C/C=C/C(=O)O[C@H]2[C@@H](C)C[C@@H]3[C@]2(O)[C@H](O)[C@@]2(CO)O[C@H]2[C@H]2[C@H]4OC5(c6ccccc6)O[C@@H]([C@@H](C)[C@@]23O5)[C@@]4(O)[C@](C)(O)C[C@H]2CC[C@H]1[C@H]2C [REDIOCIDE A]
[1]
  IC50: 0.088 µM
HEK293
  inhibition: Dose-dependent effect
[2]
  IC50: 0.013 µM
[3]
  IC50: 0.215 µM
[4]
  IC50: 0.261 µM
Glucagon receptor [5]
  IC50: 0.004 µM
Glucagon receptor [6]
  Activity: inactive
Glucagon receptor [7]
  Activity: Active
Glucagon receptor [8]
  Activity: Active
[9]
  Activity: tde
[10]
  Activity: inactive
[11]
  Activity: Active
[12]
  Activity: Active
[13]
  Activity: inactive
Glucagon receptor [14]
  Activity: inactive
Glucagon receptor [15]
  Activity: inactive
Glucagon receptor [16]
  Activity: Active

## GLUCAGON
Glucagon receptor [17]
  Activity: Active
Glucagon receptor [18]
  Activity: Active
Glucagon receptor [19]
  Activity: Active
Glucagon receptor [20]
  Activity: Active
